Assay [1] addresses Glycogen synthase kinase-3 (Homo sapiens) (UniProt P49840+P49841). The assay can be described thus: Inhibition of GSK3 in human A-375 cells harbouring TCF/LEF luciferase reporter gene assessed as increase in wnt signaling incubated for 5 hrs by Bright-Glo luciferase assay. Format: cell-based. The method in brief: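 A375 cells carried a lentiviral TCF/LEF-responsive luciferase reporter, selected with puromycin 1 μg/ml for 3 days. Cells were seeded at 10,000 per well and moved to 2% FBS medium. Agents were given at 0.5 nmol/L–1 μmol/L for 5 h, and luciferase was read with Bright-Glo substrate.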

Assay [2] has as its system A-375. Briefly: Antiproliferative activity against human A-375 cells transfected with beta-catenin shRNA assessed as reduction in cell viability incubated for 72 hrs by CellTitre-Glo assay. It counts as functional, cell-based. In outline: (§1)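 A375 or M14 cells were transduced with lentiviral shRNA particles (target or control) at MOI 2 with polybrene 8 μg/ml. Puromycin selection at 2 μg/ml began 48 h later, and knockdown was checked by immunoblot. Cells were seeded at 2,000 per well in 2% FBS medium, exposed to agents for 72 h, and read by CellTiter-Glo.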

Another assay concerns CHL-1. Briefly: Antiproliferative activity against human CHL-1 cells assessed as reduction in cell viability incubated for 72 hrs by CellTitre-Glo assay. To be noted: CHL-1, 72 h. It counts as functional, cell-based. In outline:
(§2)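 Cells seeded at 2,000 per well and left to adhere overnight. After 24 h, medium was switched to growth medium with 2% FBS. Test agent was added at 0.5 nmol/L to 10 μmol/L for 72 h. Viability was read by CellTiter-Glo luminescence. IC50 came from nonlinear regression sigmoidal dose-response fits.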

The test system of assay [3] is A-375. Briefly: Antiproliferative activity against human A-375 cells harboring BRAF V600E mutation assessed as reduction in cell viability incubated for 72 hrs by CellTitre-Glo assay. Format: functional, cell-based. As to conditions: A-375, 72 h. The method in brief:
as §2

Assay [4] concerns M14. The assay can be described thus: Antiproliferative activity against human M14 cells transfected with beta-catenin shRNA assessed as reduction in cell viability incubated for 72 hrs by CellTitre-Glo assay. It counts as functional, cell-based. In outline:
as §1

In assay [5] the test system is M14. The assay can be described thus: Antiproliferative activity against human M14 cells harboring BRAF V600E mutation assessed as reduction in cell viability incubated for 72 hrs by CellTitre-Glo assay. It counts as functional, cell-based. As to conditions: M14, 72 h. The method in brief:
as §2

Assay [6] concerns M14. Briefly: Antiproliferative activity against human vemurafenib-resistant M14 cells harboring BRAF V600E mutation assessed as reduction in cell viability incubated for 72 hrs by CellTitre-Glo assay. It counts as functional, cell-based. To be noted: M14, 72 h. In outline: (§3)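 Resistant A375 or M14 lines were derived by growth in vemurafenib over 3 months. Cells were seeded at 2,000 per well and allowed to adhere overnight, then moved to 2% FBS growth medium. Agents were added at 0.5 nmol/L–10 μmol/L for 72 h. Viability was read by CellTiter-Glo, and IC50 was taken from sigmoidal nonlinear regression.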

A short description of assay [7]: Antiproliferative activity against human MEL1102 cells harboring NRAS Q61K mutation assessed as reduction in cell viability incubated for 72 hrs by CellTitre-Glo assay. To be noted: MEL1102, 72 h. Format: functional, cell-based. In outline: as §2
The subject of assay [8] is A-375. The assay can be described thus: Antiproliferative activity against human A-375 cells transfected with Axin1 shRNA assessed as reduction in cell viability incubated for 72 hrs by CellTitre-Glo assay. Format: functional, cell-based. The method in brief:
as §1

Assay [9] has as its system M14. The assay can be described thus: Antiproliferative activity against human M14 cells transfected with Axin1 shRNA assessed as reduction in cell viability incubated for 72 hrs by CellTitre-Glo assay. Format: functional, cell-based. The method in brief: as §1
The test system of the next assay is SK-MEL-2. Briefly: Antiproliferative activity against human SK-MEL-2 cells harboring NRAS Q61R mutation assessed as reduction in cell viability incubated for 72 hrs by CellTitre-Glo assay. It counts as functional, cell-based. To be noted: SK-MEL-2, 72 h. In outline: as §2
Assay [10] has as its system A-375. Briefly: Antiproliferative activity against human vemurafenib-resistant A-375 cells harboring BRAF V600E mutation assessed as reduction in cell viability incubated for 72 hrs by CellTitre-Glo assay. Format: functional, cell-based. To be noted: A-375, 72 h. The method in brief:
as §3

Assay [11] is described as follows: Antiproliferative activity against human MEXF462 cells harboring BRAF V600E mutation assessed as reduction in cell viability incubated for 72 hrs by CellTitre-Glo assay. Format: functional, cell-based. To be noted: MEXF462, 72 h. The method in brief:
as §2

The subject of the next assay is A2058. Briefly: Antiproliferative activity against human A2058 cells harboring BRAF V600E/PTEN null mutation assessed as reduction in cell viability incubated for 72 hrs by CellTitre-Glo assay. Format: functional, cell-based. To be noted: A2058, 72 h. The method in brief:
as §2

A short description of assay [12]: Antiproliferative activity against human MEXF276 cells harboring BRAF V600E mutation assessed as reduction in cell viability incubated for 72 hrs by CellTitre-Glo assay. Format: functional, cell-based. To be noted: MEXF276, 72 h. The method in brief: as §2
A short description of assay [13]: Antiproliferative activity against human MEXF1792 cells harboring NRAS G13D mutation assessed as reduction in cell viability incubated for 72 hrs by CellTitre-Glo assay. Format: functional, cell-based. To be noted: MEXF1792, 72 h. In outline: as §2
A further assay concerns SK-MEL-28. Briefly: Antiproliferative activity against human SK-MEL-28 cells harboring BRAF V600E mutation assessed as reduction in cell viability incubated for 72 hrs by CellTitre-Glo assay. It counts as functional, cell-based. As to conditions: SK-MEL-28, 72 h. The method in brief: as §2
Assay [14] in a line: Antiproliferative activity against human MEXF1341 cells harboring NRAS Q61 mutation assessed as reduction in cell viability incubated for 72 hrs by CellTitre-Glo assay. It counts as functional, cell-based. To be noted: MEXF1341, 72 h. In outline:
as §2

Molecules are shown by their SMILES. Active and inactive are the calls of the source. The calls are words filed in the database; no cut-off is given here.

Sequence of Glycogen synthase kinase-3 (Homo sapiens) (P49840 whole entry, looked up): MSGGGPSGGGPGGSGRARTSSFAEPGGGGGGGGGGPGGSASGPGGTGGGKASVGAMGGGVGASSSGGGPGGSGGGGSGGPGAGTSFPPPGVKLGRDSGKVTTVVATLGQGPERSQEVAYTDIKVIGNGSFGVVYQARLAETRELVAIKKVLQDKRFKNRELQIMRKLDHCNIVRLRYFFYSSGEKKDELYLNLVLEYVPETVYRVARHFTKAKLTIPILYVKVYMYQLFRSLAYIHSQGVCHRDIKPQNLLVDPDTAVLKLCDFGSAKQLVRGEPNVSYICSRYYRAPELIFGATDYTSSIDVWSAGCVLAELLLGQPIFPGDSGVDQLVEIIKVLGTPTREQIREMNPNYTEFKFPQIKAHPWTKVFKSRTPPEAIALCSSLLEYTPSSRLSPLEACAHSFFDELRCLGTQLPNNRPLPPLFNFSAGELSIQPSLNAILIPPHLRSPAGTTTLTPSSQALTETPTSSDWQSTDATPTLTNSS
Sequence of Glycogen synthase kinase-3 (Homo sapiens) (P49841 whole entry, looked up): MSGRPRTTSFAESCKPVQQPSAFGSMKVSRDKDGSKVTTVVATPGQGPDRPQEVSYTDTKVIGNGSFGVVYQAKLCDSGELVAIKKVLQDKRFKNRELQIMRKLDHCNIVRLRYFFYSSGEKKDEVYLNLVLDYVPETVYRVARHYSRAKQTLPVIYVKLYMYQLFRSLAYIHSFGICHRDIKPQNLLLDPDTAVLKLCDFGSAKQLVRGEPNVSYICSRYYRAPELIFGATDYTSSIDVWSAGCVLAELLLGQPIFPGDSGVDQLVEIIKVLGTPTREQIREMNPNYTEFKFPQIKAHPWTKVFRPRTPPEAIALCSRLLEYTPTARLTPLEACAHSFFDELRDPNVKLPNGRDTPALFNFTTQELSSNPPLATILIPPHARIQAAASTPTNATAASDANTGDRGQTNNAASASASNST

Regarding `Nc1nc2ccc(OC(F)(F)F)cc2s1`, the inhibition entry in assay [1] was “Active”.

`CCCS(=O)(=O)Nc1ccc(F)c(C(=O)c2c[nH]c3ncc(-c4ccc(Cl)cc4)cc23)c1F` [VEMURAFENIB]: the outcome in the assay with A-375 [2], with M14 [4], in the assay with A-375 [8] and in the assay on M14 [9] was Active. Further, the IC50 (as a rule, the midpoint of a concentration-inhibition curve) with CHL-1 is over 10 µM; in the assay on A-375 [3], 0.102 µM; with M14 [5], 0.088 µM; with M14 [6], 3.86 µM; in [7], 1.26 µM; in the assay on SK-MEL-2, over 10 µM. The IC50 with A-375 [10] turned out to be 5.48 µM.

Regarding `CC(=O)O/N=C1/C(=C2/C(=O)Nc3cc(Br)ccc32)Nc2ccccc21` [6-BROMOINDIRUBIN-3'-ACETOXIME], the IC50 in the assay with CHL-1 was 1.46 µM; in the assay on A-375 [3], 0.914 µM; in [11] it was 0.605 µM; with A2058, 0.361 µM; in the assay with M14 [5], 0.646 µM; in assay [12] it was 0.954 µM. Moreover, the IC50 in [7] was 0.75 µM; in [13], 4.94 µM; with SK-MEL-28, over 5 µM; in the assay with SK-MEL-2, 0.942 µM; in assay [14], 1.15 µM. The inhibition entry in assay [1] is “Active”.

Source of the values: ChEMBL document CHEMBL5653620, “Activating the Wnt/β-Catenin Pathway for the Treatment of Melanoma--Application of LY2090314, a Novel Selective Inhibitor of Glycogen Synthase Kinase-3” (PLoS One, 2015).
